# Compound activity (PubChem BioAssay)
# TRAIL sens C8 – sensitizes caspase-8 expressing cells to TRAIL; actives 1% (n = 360,000); NB7+C8 cells + TRAIL, ATPlite viability luminescence; inhibition (viability loss, TRAIL sensitization), % at 10 µM;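 active means compounds causing at least 50% loss of cell viability in the single-dose screen, relative to plate controls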
# FLuc inh counter – Photinus pyralis luciferase inhibition counter-screen; actives 1.5% (n = 200,000); AID 1006; ATPLite firefly luciferase biochemical luminescence, 10 min; P08659; inhibition, % at 10 µM;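 active means inhibition above about 50% when tested at 10 µM, limit read from the data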
# Target sequence (P08659 whole entry, looked up): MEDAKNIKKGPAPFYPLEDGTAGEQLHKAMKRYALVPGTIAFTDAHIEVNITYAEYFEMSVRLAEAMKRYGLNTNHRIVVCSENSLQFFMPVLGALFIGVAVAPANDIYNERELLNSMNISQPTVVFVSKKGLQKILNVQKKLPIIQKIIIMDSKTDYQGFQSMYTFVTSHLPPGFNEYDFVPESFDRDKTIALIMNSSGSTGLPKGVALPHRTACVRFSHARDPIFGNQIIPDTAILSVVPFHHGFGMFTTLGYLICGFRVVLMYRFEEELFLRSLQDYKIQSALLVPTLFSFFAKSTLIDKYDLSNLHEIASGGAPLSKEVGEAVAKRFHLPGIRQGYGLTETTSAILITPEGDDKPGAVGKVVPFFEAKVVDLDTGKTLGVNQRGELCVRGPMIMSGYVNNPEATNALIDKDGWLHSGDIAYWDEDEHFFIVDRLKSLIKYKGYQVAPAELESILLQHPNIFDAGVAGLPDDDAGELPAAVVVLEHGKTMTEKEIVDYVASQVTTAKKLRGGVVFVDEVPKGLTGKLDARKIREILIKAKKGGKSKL
# FLuc stim CS – affects firefly luciferase, flagging false hits in luciferase stimulation screens | AID 1027 | activation factor at 10 µM | P08659 | 200,000 tested, under 10 active | ATPlite luciferase biochemical, luminescence, 10 min; 0 = ATP-free wells, 1 = DMSO control;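 active means luciferase activation factor, scaled between plate controls, of at least 2 with compound at 10 µM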
#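 Assay system: Luciferase/luciferin detection reagent, cell-free biochemical luciferase assay / Read-out: luciferase activation / Benchmarks: No-ATP low control, compound-free enzyme-plus-ATP high control / Medium: PBS buffer for ATP / Detection: luminescence measurement of luciferase light output / Schedule: 10 min at ambient temperature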
# PPC-1+TRAIL kill – compounds killing PPC-1 cancer cells with TRAIL present (potentiator screen, no TRAIL-free arm). cell killing (% activity), % at 4 µM or 5 µM. PPC-1 cells + TRAIL, ATPLite viability luminescence. AID 1443. actives 0.41% (n = 220,000);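 active means cell killing above 50% in the first pass at 4 µM, then a duplicate retest at 5 µM averaging 50% or more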;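 further: plate controls were cells with TRAIL plus DMSO for no effect and medium-only wells lacking cells for full effect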
# * hit, by the source's call; / = not tested or not shown. Hits are enriched below; roughly 1.6% of the tested compounds scored in any of these assays.
SMILES,TRAIL sens C8,FLuc inh counter,FLuc stim CS,PPC-1+TRAIL kill
CCC(OC(=O)c1ccc(S(C)(=O)=O)c([N+](=O)[O-])c1)C(=O)NC1C2CC3CC(C2)CC1C3 (configuration not stated),74*,/,/,/
CC(C)CC(=O)/C(=C\c1ccc(Cl)cc1Cl)n1cncn1,64*,-2,1,9
Cc1ccc(S(=O)(=O)N2CCOCC2)cc1C(=O)OCC(=O)c1c(N)n(C)c(=O)n(C)c1=O,-2,/,/,/
CN(C)c1ccc(C(=O)C=Cc2ccc([N+](=O)[O-])cc2)cc1,-5,/,/,/
O=C(O)c1ccc2c(c1)S(=O)(=O)c1cc(N3CCN(c4ncccn4)CC3)ccc1C2=O,7,/,/,/
COCCn1c(SCC(=O)NCC2CCCO2)nc2c(c1=O)SCC2 (configuration not stated),-6,/,/,/
Nc1ccc2oc(-c3ccccn3)nc2c1,31,58*,0.4,34
CC(C)(C)OC[C@H](NC(=O)c1[nH]cnc1C(=O)Nc1ccccc1F)C(=O)OC(C)(C)C,60*,/,/,/
O=C(c1ccc(F)cc1)c1cnc(Nc2ccccc2)s1,61*,62*,0.4,40
O=C(NNC(=S)Nc1ccc(Br)cc1)c1cccnc1,3,/,/,/
CC(C)CN1C(=O)C(=O)N(CC(=O)c2ccc3c(c2)CCCC3)C1=O,-34,/,/,/
CCOC(=O)c1ccc2nc(NC(=O)c3cccs3)sc2c1,30,43,0.6,35
CC1=NN(c2ccccc2)C(=O)/C1=C\c1cc(C)n(-c2cccnc2)c1C,-9,/,/,1
Cc1cc(N)n2nc(-c3ccccc3)cc2n1,77*,91*,0.1,68*
CCOC(=O)c1sc(=NC(=O)c2ccccc2)n(C)c1C,14,68*,0.3,38
CCc1nnc(/N=C/c2c(O)n(-c3ccc(Cl)cn3)c(=O)c3ccccc23)s1,3,66*,0.3,-1
CN(C)S(=O)(=O)c1ccc(C(=O)NCc2nnc(SCC(=O)NCc3ccco3)o2)cc1,-22,/,/,/
O=C(/C=C/c1ccccc1)CCN1CCOCC1,13,/,/,/
CCOC(=O)C1CCN(C(=O)c2c(C)oc3c2C(=O)c2ccccc2C3=O)CC1,52*,-2,1,28
CCCCC1(CO)C(=O)N(c2ccccc2)N(c2ccccc2)C1=O,-6,/,/,-14
CN(C)CCC(=O)N1C/C(=C/c2ccccc2)C(=O)/C(=C\c2ccccc2)C1,95*,/,/,/
CC1CC(C)CN(S(=O)(=O)CCNC(=O)c2ccc3c(c2)OCO3)C1 (configuration not stated),8,/,/,/
CN(C)c1ccc(NC(=O)c2ccc(Cn3cc([N+](=O)[O-])cn3)cc2)cc1,5,7,0.9,-2
Cn1c(NCc2ccc(Cl)cc2)nc2ccccc21,31,51*,0.5,23
COc1ccc(C(=O)Nc2nnc(SCC(=O)NC3CCCC3)s2)c(OC)c1,72*,/,/,/
SMILES,TRAIL sens C8,FLuc inh counter,FLuc stim CS,PPC-1+TRAIL kill
O=C1C(=Cc2cccs2)Oc2ccccc21,-12,/,/,/
COc1ccc(N=CC2=C(O)c3ccccc3C2=O)cc1,88*,92*,0.1,7
CCCC(=O)N1CCC1(C)C(=O)NS(=O)(=O)c1cccc(C)c1 (configuration not stated),1,/,/,/
CC(C)CC(NC(=O)c1ccc(Cl)cc1)C(=O)OCC(=O)c1ccc2c(c1)NC(=O)CO2 (configuration not stated),73*,-4,1,-6
O=c1ccnc(SCCc2ccccc2)[nH]1,-9,/,/,/
Cc1cccc(C)c1NC(=O)C1CCN(S(C)(=O)=O)CC1,51*,/,/,/
Cc1cc(/C(N)=N/OC(=O)c2ccccc2Cl)no1,61*,/,/,37
Clc1ccc2oc(-c3ccccn3)nc2c1,28,69*,0.3,46
CCC(=O)N(C)CCc1cc2c(c(OC)c1/C=N/NC(=O)c1ccccc1O)OCO2,4,32,0.7,2
Cc1ccc(NC(=O)C2CCN(c3cnccn3)CC2)cc1,-5,85*,0.1,-3
O=c1c2ccccc2ncn1C1CCCCC1,4,-3,1,5
O=C(Cc1ccccc1)Nc1nc(=O)c2ccccc2s1,1,-2,1,15
CC(C)Oc1cccc(C(=O)NC2=NCCS2)c1,-12,24,0.8,16
O=C(N/N=C/c1sc2ccccc2c1O)c1ccccc1,53*,57*,0.4,27
CCOC(=O)CNC(=O)CSc1nc(-c2ccc(OC)cc2)ns1,54*,32,0.7,21
COCCNc1c(-c2ccc(OC)c(OC)c2)nc2ccc(Cl)cn12,23,7,0.9,/
Cc1onc(C(=O)N2CCC(Cc3ccccc3)CC2)c1[N+](=O)[O-],92*,/,/,/
CC12CCC(=O)N1C(C(=O)Nc1cccc(S(=O)(=O)N3CCCCCC3)c1)CS2 (configuration not stated),4,/,/,/
Cn1c(CNC(=O)C(Cc2ccccc2)NC(=O)c2ccccc2F)cc(=O)n(C)c1=O (configuration not stated),-2,/,/,/
CC(CCN1CCN(c2ccccc2)CC1)c1ccccc1 (configuration not stated),-9,/,/,/
COc1ccc(NC(=O)Nc2cccs2)cc1Cl,21,58*,0.4,-3
Cc1ccc(NC(=O)/C=C/c2ccco2)nc1,33,62*,0.4,30
CCCCN1CCN=C1N(C)C,-19,/,/,/
CSc1ccc(C(=O)/C=C/c2ccc(N)cc2)cc1,55*,90*,0.1,44
COc1ccc(C(=O)Nc2nc3ccccc3s2)c(OC)c1,92*,/,/,/
SMILES,TRAIL sens C8,FLuc inh counter,FLuc stim CS,PPC-1+TRAIL kill
CCOc1ccc(/C=C\C(C)=N\O)cc1,34,69*,0.3,34
Cc1ccc2nc(NC(=O)c3ccccc3F)sc2c1,58*,/,/,/
Cc1ccsc1/C=N/Nc1ccc(C(=O)O)cc1,8,/,/,/
Nc1c(-c2ccccc2)cnn1-c1ccccc1,54*,/,/,/
CCN(CC)c1ccc(/C=C2\C(=O)c3ccc(C(=O)O)cc3C2=O)cc1,1,92*,0.1,15
CC1(C)C(=O)C=CC(=O)C(C)(C)C(=O)C=CC(=O)C(C)(C)C2=CC=C(O2)C(C)(C)C(=O)C=CC1=O,16,/,/,/
COc1ccc(C(=O)Nc2nnc(SCC(=O)NC3CC3)s2)cc1,78*,/,/,/
Cc1nc(C)c(-c2csc(Nc3ccc(N)cc3)n2)s1,17,/,/,/
O=C1C(Cl)=C(Nc2ccccc2)C(=O)c2ccccc21,88*,-1,1,16
c1cncc(-c2csc(-c3cccnc3)n2)c1,2,/,/,/
Cc1ccc2cc(NC(=O)c3ccccc3)ccc2n1,58*,/,/,/
CN(C)c1ccc(/C=N/N=C2/NC(=O)/C(=C/c3ccc([N+](=O)[O-])cc3)S2)cc1,87*,89*,0.1,54*
Brc1c(-c2ccccc2)nc2n1Cc1ccccc1-2,16,/,/,26
CN(C)c1ccc(C=c2c3cc(O)ccc3n3c2cc(-c2ccccc2)[n+]3C)cc1,51*,/,/,/
Cc1ccc(O)c(C(=O)/C=C/c2ccc3c(c2)OCCCO3)c1,16,33,0.7,42
O=C(N/N=C/c1ccc(N2CCOCC2)cc1)c1cccs1,34,52*,0.5,18
